# Bioassay records: PubChem, several laboratories
# The entries come from a sample that favours hits as a whole.
# CHOP UPR activ – activators of apoptotic arm of unfolded protein response (CHOP). CHO-CHOP luciferase reporter, UPR activation, luminescence; percent of tunicamycin response over DMSO baseline. activation, % at 10 µM. AID 449763. actives 0.34% (n = 330,000);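 active = at 10 µM dose, activation of 40% or more, normalized to positive control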;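 note: 100% = tunicamycin at 10 µg/mL and 0% = DMSO alone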
#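 System: CHO-CHOP luciferase reporter cell line; amount: 500 cells/well; buffer or medium: F12 medium containing 10% fetal bovine serum; incubation: 6 h compound exposure at 37 °C after overnight seeding; measured by: luciferase luminescence after 10 min with Steady-Glo reagent; evaluation: % reporter activation, DMSO baseline versus tunicamycin full activation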
# V-ATPase pH – yeast V-ATPase proton transport regulation by pHLuorin; S. cerevisiae, pHLuorin cytosolic pH fluorescence; response, % at 10 µM; actives 0.37% (n = 350,000); in the data active = response mostly above about 7.3%, no sharp cut-off; inactive = mostly below about 5.4%; note: actives read high
# UPR XBP1 act – adaptive UPR (XBP1) activation; CHO-XBP1 luciferase reporter, IRE1-XBP1 UPR activation, luminescence; percent of tunicamycin response, DMSO as zero; activation, % at 20 µM; actives 0.33% (n = 330,000);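 active = versus positive control, 20 µM dose yields 30% or more activation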;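 note: 100% = tunicamycin at 10 µg/mL and 0% = DMSO only wells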
#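 Material: CHO cell line with stable XBP1 luciferase reporter; buffer or medium: F12 medium containing 10% fetal bovine serum; compound: single point, 20 µM final compound, 1% DMSO; incubation: 6 h treatment, 37 °C; measured by: glow luminescence from Steady-Glo reagent; evaluation: activation, % of tunicamycin; control set: tunicamycin high, DMSO low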
# CHOP inhibitor – CHOP inhibition in unfolded protein response; AID 2732; CHO-K1 CHOP-promoter luciferase, tunicamycin-induced, 15-18 h; actives 3.8% (n = 220,000); inhibition, % at 10 µM;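 active = compounds that reduced the stress-induced luciferase reporter signal by more than about 70% of percent inhibition, limit read from the data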;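 note: 0% = tunicamycin plus vehicle and 100% = wells without tunicamycin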
# TbMetRS inhib – Trypanosoma brucei MetRS inhibition. purified T. brucei MetRS, ATP depletion, Kinase-Glo luminescence. inhibition, % at 11.9 µM. actives 0.4% (n = 360,000);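 active = inhibition above a per-plate cutoff of the control wells' mean inhibition plus 3 SD, cut at about 5.5% in these data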;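 note: 0% = DMSO wells median and 100% = median of wells with control inhibitor compound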
#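 assay system = parasite MetRS enzyme | timing = 15 min preincubation, 2 h reaction, all 25 °C | evaluation = percent inhibition relative to median high and low control wells | medium = HEPES buffer containing pyrophosphatase, BSA, spermine, DTT | compound = single dose, 11.9 µM final nominal, 0.9% final DMSO | detection = Kinase-Glo luminescence, ATP depletion format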
# The depositor's hits bear a star; · = no result shown.
SMILES,CHOP UPR activ,V-ATPase pH,UPR XBP1 act,CHOP inhibitor,TbMetRS inhib
Oc1ccc(N=Nc2ccc3c(c2)OCO3)c2ccccc12,66*,·,0,101*,·
CSc1ccc(NC(=O)C(C)N2CCN(C)CC2)cc1 (stereo not drawn),0,-3,0,·,-1
CC1(C)C2CCC1(C)C(OCCNCCOC(=O)Nc1ccccc1)C2 (stereo not drawn),-1,14*,1,2,0
CCCc1nc(SCC(=O)c2ccccc2)c2c(=O)n(C)c(=O)n(C)c2n1,1,-1,-2,74*,0
C=CCn1c(-c2ccccc2)ccc(C#N)c1=O,0,0,-4,91*,0
CCOC(=O)N1CCN(C(=O)CCCn2c(=O)[nH]c3ccccc3c2=O)CC1,-1,-2,4,-10,0
Cc1cccc(N2CCN(C(=O)C3CCCCC3)CC2)c1C,1,-2,-1,96*,0
Cn1nnnc1SCC(=O)c1ccc2c(c1)OCCO2,2,0,3,-14,0
O=C(COC(=O)C12CC3CC(CC(C3)C1)C2)NCCc1ccccc1,1,-4,-3,77*,0
CC(C)CCNC(=O)C1C2C=CC3(CN(Cc4ccccc4Cl)C(=O)C13)O2 (stereo not drawn),-1,·,-1,92*,-1
COc1ccc(CC(=O)NCc2cccc(Cl)c2)cc1S(=O)(=O)N1CCOCC1,·,·,·,·,0
Cc1cc(C)nc(NC(=O)Nc2ccc3c(c2)OCO3)c1,-1,1,-1,71*,-1
Cn1c(NCc2ccco2)nc2c1c(=O)n(Cc1ccc(Cl)cc1)c(=O)n2C,-2,-6,4,79*,-2
Cc1cc(S(=O)(=O)c2ccc(Cl)cc2)nc(S(=O)(=O)c2ccc(Cl)cc2)c1C#N,·,-3,·,·,0
CC1(C(=O)NS(=O)(=O)c2cccc(Cl)c2)CCN1C(=O)c1ccccc1CCc1ccccc1 (stereo not drawn),·,·,·,·,0
Cc1nc(Nc2ccc(S(=O)(=O)N3CCCCC3C)cc2)c2nnn(Cc3ccccc3)c2n1 (stereo not drawn),5,-1,3,74*,0
Cc1ccc(OCCCC(=O)NNC(=O)c2ccccn2)cc1,-1,4,1,·,0
CCn1c2c(c3cc(Br)ccc31)CCC/C2=N\O,-2,8,0,90*,1
COc1ccc(N=N/C(=C\O)C(=O)c2cccs2)cc1,3,1,0,72*,0
CCC(=O)N1CCCC(C)(C(=O)Nc2ccc3scnc3c2)C1 (stereo not drawn),·,·,·,·,0
O=S(=O)(O)c1cc(O)c2c(O)c(N=Nc3cc(Cl)ccc3O)c(S(=O)(=O)O)cc2c1,-2,2,-5,·,18*
CCOC(=O)CNC(=O)C1(NC(=O)CNC(=O)OCc2ccccc2)CCCC1,·,-9,·,·,0
CCOc1ccc(S(=O)(=O)N(CC(=O)N/N=C/c2cccs2)c2ccc(C)cc2)cc1,0,-4,-3,76*,-1
O=C1/C(=C/c2ccccc2)NC(=S)N1C(c1ccccc1)c1ccccc1,-2,-1,-1,89*,0
O=C1N/C(=N\N=C\c2cccs2)SC1Cc1cccc(Cl)c1 (stereo not drawn),0,7,1,88*,1
SMILES,CHOP UPR activ,V-ATPase pH,UPR XBP1 act,CHOP inhibitor,TbMetRS inhib
CCOC(=O)c1ccc(N=C2SC(C(=O)NC)CC(=O)N2Cc2ccc(F)cc2)cc1 (stereo not drawn),0,-2,-2,28,0
NC(=O)c1c(NC(=O)C2COc3ccccc3O2)sc2c1CCN(Cc1ccccc1)C2 (stereo not drawn),7,2,2,79*,-1
Fc1ccc(Cn2ccc(-c3cnc(-c4ccccc4)s3)n2)cc1,5,0,1,80*,0
C(=N\N(c1ccccc1)c1ccccc1)/c1ccc(N2CCOCC2)s1,0,-2,-1,27,-1
O=C(NCc1nc2ccccc2[nH]1)C1=C[C@H](C2CCCCC2)C[C@H](OCc2ccc(CO)cc2)O1,-1,0,-2,29,5
ClC(Cl)c1nnc(-c2ccccc2)c(-c2c[nH]c3ccccc23)n1,1,0,-1,80*,4
Cc1nc2cc(-c3ccc(Cl)cc3)nn2c(C)c1CCC(=O)NC(C)c1ccc2c(c1)OCCO2 (stereo not drawn),-3,5,-7,79*,0
Cc1cccc(OCC(O)Cn2ccnc2C)c1 (stereo not drawn),-1,13*,4,·,0
O=C(CN1CCN(Cc2ccc(Cl)cc2)CC1)N/N=C/c1cccs1,-1,-4,-1,16,0
CCCCc1ccc(/C=C2/C(=O)ON=C2c2ccccc2)s1,·,3,·,34,-2
COc1ccc(S(=O)(=O)NCc2cc(=O)n(C)c(=O)n2C)cc1F,1,5,-9,·,0
Cc1cccc(C)c1NC(=O)CNC(=O)c1cn(-c2ccccc2)nc1-c1ccccc1,4,5,-7,·,5
CCOC(=O)c1cc2c(c(-c3ccccc3)n1)[C@H](CCO)N(S(=O)(=O)C(C)(C)C)C2,·,1,·,·,-1
O=[N+]([O-])c1cccc(-c2nnc(C34CC5CC(CC(C5)C3)C4)o2)c1,2,0,-1,41,-1
O=C(CN1CCN(C(c2ccccc2)c2ccccc2)CC1)NC(=O)NCc1ccco1,0,-1,0,31,0
CCOC(=O)Cn1c(=N)n(Cc2ccccc2)c2ccccc21,-3,-4,-2,7,-2
COC(=O)c1ccc(S(=O)(=O)c2ccc(Cl)cc2)c(N)c1,3,-6,-3,·,0
O=C(CSCc1ccc(Cl)cc1)N/N=C/c1c(Cl)cccc1Cl,·,0,·,92*,1
COc1cccc(C(NC(C)=O)c2nc(-c3cccc(C#N)c3)cs2)c1 (stereo not drawn),·,·,·,·,0
Cc1nn(C(=O)c2cccnc2)c(C)c1Sc1ccccc1,-1,-3,-1,68,0
c1ccc(Oc2nc3ccccc3n3cccc23)cc1,-1,0,-4,70*,0
CCCNc1ncnc2nc[nH]c12,1,0,-3,-2,0
COc1ccc(N2CCN(CC(=O)Nc3ncc(C)s3)CC2)cc1,1,1,-5,·,-1
Cc1ccc(C2CC(=O)C=C(Nc3ccc(Cl)cc3)C2)cc1 (stereo not drawn),-1,-3,-1,73*,1
O=C(Nc1cc(C(F)(F)F)ccc1N1CCOCC1)c1n[nH]c(=O)c2ccccc12,2,0,4,78*,-1
O=[N+]([O-])c1ccccc1/C=N/Nc1nc(N2CCCC2)nc(N2CCCC2)n1,-2,4,-1,75*,0
O=C(CSc1nc(CCC2CCCC2)nc2ccccc12)NCc1ccc2c(c1)OCO2,0,-2,3,95*,0
O=[N+]([O-])c1cc(S(=O)(=O)Nc2ccccc2)ccc1NCc1cccnc1,0,2,-4,6,0
CC(C)CNC(=O)C1(C)CCN1C(=O)c1ccc(C(C)(C)C)cc1 (stereo not drawn),·,·,·,·,0
